Compound activity: PubChem BioAssay, several laboratories
CHOP inh – blocks CHOP induction under ER stress | hit rate 3.8% among 220,000 | CHO-K1 CHOP-promoter luciferase, tunicamycin-induced, 15-18 h | inhibition, % at 10 µM;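 active means compounds that reduced the stress-induced luciferase reporter signal by more than about 70% of percent inhibition, limit read from the data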
XBP1 UPR activ – activators of adaptive arm of unfolded protein response (XBP1); CHO-XBP1 luciferase reporter, IRE1-XBP1 UPR activation, luminescence; percent of tunicamycin response, DMSO as zero; activation, % at 20 µM; hit rate 0.33% among 330,000; AID 463104;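 active means versus positive control, 20 µM dose yields 30% or more activation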
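Material: CHO cell line with stable XBP1 luciferase reporter; buffer or medium: F12 medium containing 10% fetal bovine serum; compound: single point, 20 µM final compound, 1% DMSO; incubation: 6 h treatment, 37 °C; measured by: glow luminescence from Steady-Glo reagent; evaluation: activation, % of tunicamycin; control set: tunicamycin high, DMSO low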
VLA-4 inh – inhibition in a human VLA-4 binding assay; VLA-4 expressing cells, ligand binding flow cytometry; inhibition, % (about 7 µM as worked out from the volumes in the protocol); hit rate 0.2% among 330,000; in the data active means inhibition above about 50%
B2AR ag – activates human beta-2 adrenergic receptor causing internalization | P07550 | Am2.2-beta2AR cells, FAP receptor internalization, flow cytometry | response, % (concentration not given with the values) | hit rate 0.43% among 340,000 | AID 504454;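 active means response above a set limit, near 3 SD of response in nonfluorescent compounds, cut at about 42% in these data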
Target sequence (P07550 whole entry, looked up): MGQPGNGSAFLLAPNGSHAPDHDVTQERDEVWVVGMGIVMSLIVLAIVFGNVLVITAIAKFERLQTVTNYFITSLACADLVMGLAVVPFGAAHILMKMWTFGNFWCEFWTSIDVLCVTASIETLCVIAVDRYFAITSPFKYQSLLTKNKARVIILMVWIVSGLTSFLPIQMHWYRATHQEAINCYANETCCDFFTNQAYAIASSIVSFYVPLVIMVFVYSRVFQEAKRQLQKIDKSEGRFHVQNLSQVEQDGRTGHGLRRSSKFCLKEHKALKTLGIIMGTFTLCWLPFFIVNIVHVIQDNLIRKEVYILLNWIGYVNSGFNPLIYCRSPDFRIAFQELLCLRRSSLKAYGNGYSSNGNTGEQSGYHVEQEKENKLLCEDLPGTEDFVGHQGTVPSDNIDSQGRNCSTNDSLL
CHOP UPR activ – activators of apoptotic arm of unfolded protein response (CHOP); CHO-CHOP luciferase reporter, UPR activation, luminescence; percent of tunicamycin response over DMSO baseline; activation, % at 10 µM; hit rate 0.34% among 330,000; AID 449763;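 active means at 10 µM dose, activation of 40% or more, normalized to positive control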
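Test system: CHO-CHOP cells, stable luciferase reporter of PERK-eIF2a-CHOP signalling | Quantity: 500 CHO-CHOP cells per well | Buffer or medium: F12 plus 10% serum | Compound dosing: 10 µM single point, 0.5% DMSO | Schedule: 6 h compound treatment, 37 °C | Signal: Luciferase luminescence | Control set: Tunicamycin high control, DMSO low control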
Large screens that a line does not name were inactive; ! = not confirmed by another sample. Many of the other results were omitted from the sample, so hits are more common in it than they were.

CCCCN1C=CC(=C2C(=O)c3ccccc3C2=O)C=C1	CHOP inh 94
O=c1c2c([N+](=O)[O-])cc([N+](=O)[O-])cc2sn1Cc1ccccc1	none (no result: CHOP inh)
Cc1ccc(OCC(=O)Nc2ccc(O)c(-c3nc4ccccc4o3)c2)cc1	CHOP inh 88.6
CCCCCCCCCCS(=O)(=O)N/N=C/c1ccccc1OC	CHOP inh 82
Cc1cccc(N2CCN(c3nc4ccccc4n4cnnc34)CC2)c1C	B2AR ag 42
Cc1noc(C)c1C(=O)Nc1nc2ccccc2s1	none (no result: CHOP inh, VLA-4 inh)
COc1cccc(NC(=O)c2nnn(Cc3ccc(Br)cc3F)c2N)c1	CHOP inh 73
CCN1C(=O)S/C(=C/c2ccc(Sc3nc4ccccc4[nH]3)o2)C1=O	none
CCn1c(C2CC(=O)N(c3cc(C)cc(C)c3)C2)nc2ccccc21 (stereo unspecified)	CHOP inh 75
CCCC(=O)Nc1c(-c2cccc(C)c2)c(=O)c2ccccc2n1C	none (no result: CHOP inh)
CN1C(=O)/C(=C/c2cccc([N+](=O)[O-])c2)C(=O)N1c1ccccc1	none (no result: CHOP inh)
COc1ccc(NC(=O)COC(=O)CCCOc2ccc(Cl)cc2Cl)cc1Cl	none
COC(=O)CN1C(=O)N/C(=C/c2cc3c(cc2OC)OCO3)C1=O	none
Cc1ccc(Nc2cc(C)c3ccc(O)cc3n2)cc1C	CHOP inh 79
NC(=O)c1ccsc1NC(=O)COC(=O)c1ccccc1NCc1ccco1	CHOP inh 96
CCN1CCN(Cc2ccc(NC(=O)c3cc(NC(=O)c4ccno4)cc(OC)c3)cc2C(F)(F)F)CC1	none
COc1ccc(C(=O)/C=C/C(=O)N(CC(=O)NC2CCCCC2)CC2CCCO2)c(O)c1 (stereo unspecified)	CHOP inh 108, B2AR ag 112
Cc1c(Cl)sn(-c2ccc(Cl)cc2)c1=O	CHOP inh 95, B2AR ag 49 (no result: VLA-4 inh)
O=S1(=O)N=C(Nc2ccc(S(=O)(=O)N3CCCCC3)cc2)c2ccccc21	CHOP inh 92
O=C1[C@H]2[C@@H](C(=O)N1c1cc(Cl)cc(Cl)c1)[C@]1(C(=O)Nc3ccccc31)N1CCC[C@@H]21	none
COc1ccc(OCC(=O)O/N=C(\N)Cc2ccc(Cl)cc2Cl)cc1	CHOP inh 81
COc1ccc(/C(C)=N/NC2=NCCN2)cc1Cl	none (no result: CHOP inh)
COc1ccc(O)c(C(=O)CC(=O)c2ccccc2)c1	CHOP inh 92.7 (no result: B2AR ag)
CCN(Cc1ccccc1)S(=O)(=O)c1ccc(C(=O)Nc2nnc(-c3ccccc3OC)o2)cc1	CHOP inh 85.0
COc1cccc(CC(=O)OCC(=O)c2cc(OC)c(OC)c(OC)c2)c1	none (no result: CHOP inh)
Cc1[nH]nc(N=CC2=C(O)CC(C)(C)CC2=O)c1-c1ccc(Cl)cc1	CHOP inh 92
Oc1ccc(Nc2nc(N3CCCC3)c3ccccc3n2)cc1	none (no result: CHOP inh)
CCOC(=O)C1=C(C)N(CCCC(=O)O)C(=O)NC1c1cccs1 (stereo unspecified)	none (no result: CHOP inh)
CN(Cc1ccc2ccccc2c1)C(=O)c1ccc(C(F)(F)F)cc1	none (no result: CHOP inh)
C=CC[n+]1c(/C=C2\C=Cc3cc(C)ccc3N2CC)ccc2ccccc21	CHOP inh 71.5
Cc1cc(C)cc(-n2nnnc2SCC(=O)Nc2nc(-c3ccc(F)cc3)cs2)c1	CHOP inh 89
Cc1cccc(NC(=O)CCc2nnc3ccc(N4CCC(C)CC4)nn23)n1	none (no result: CHOP inh)
COc1ccc(CNc2nc3ccccc3s2)cc1OC	none (no result: CHOP inh)
Cn1cc(-c2ccccc2C(N)=O)c(=O)c2cc(Cl)ccc21	none
CCn1nnc(NC(=O)c2cccc(-c3cc4ccccc4oc3=O)c2)n1	none
O=C(CN1C(=O)C(=O)N(C2CCCC2)C1=O)Nc1ccc(OC(F)F)cc1	none (no result: CHOP inh)
CON/C=C(\C=Nc1ccccc1)c1ncc(C(F)(F)F)cc1Cl	CHOP inh 89
CCCNC(=O)CSCc1nc(-c2ccc(SC)cc2)oc1C	none
O=C(COc1ccc(Cl)cc1)Nc1ccc(C(=O)O)cc1NC(=O)COc1ccc(Cl)cc1	none (no result: CHOP inh)
O=C(COC(=O)/C=C/c1ccccc1)NNC(=O)c1ccc([N+](=O)[O-])cc1	none (no result: CHOP inh)
O=C(Nc1nc(-c2ccccc2)cs1)NC1CCCCC1	CHOP inh 93
Cc1ccc(C(=O)NCCOc2ccc(Cl)cc2)cc1	none (no result: CHOP inh)
Cc1ccc(-n2c(C)nc3c(cnn3-c3ccccc3Cl)c2=O)cc1C	none
CN(C)S(=O)(=O)c1cccc(NC(=O)COc2ccc(S(=O)(=O)N3CCOCC3)cc2Cl)c1	none (no result: CHOP inh)
CCC1CCC(C(=O)NC(C(=O)Nc2ccc3c(c2)OCCO3)C(C)C)CC1 (stereo unspecified)	CHOP inh 83
COc1cc(NC(=O)c2csc3c2CCCC3)ncn1	CHOP inh 72
O=C1C=C(N(CCO)Cc2ccccc2)c2ccccc2C1=O	CHOP inh 89.4 (no result: XBP1 UPR activ, VLA-4 inh, CHOP UPR activ)
O=C1c2ccccc2C(Nc2ccc(Cl)cn2)N1Cc1ccccc1 (stereo unspecified)	CHOP inh 80
CCOC(=O)CCCCCC(=O)Nc1ccc2c(c1)C(=O)N([C@H](C)CO)C[C@@H](C)[C@H](CN(C)S(=O)(=O)c1cn(C)cn1)O2	none (no result: CHOP inh)
CC1Cc2nc(SCC(=O)Nc3nc4ccccc4s3)n(C)c(=O)c2S1 (stereo unspecified)	CHOP inh 75
CC(=O)c1sc(NC(=O)c2ccc(F)cc2)nc1-c1ccccc1	CHOP inh 75.2
COc1cc(NS(=O)(=O)c2ccc(C)cc2)c2ncccc2c1	CHOP UPR activ 111.5 (no result: CHOP inh)
COc1ccc(Oc2nc(-c3cccnc3)nc3ccccc23)cc1	none
O=c1cc(O)c2c(=O)n(Cc3ccccc3)c3ccccc3c2o1	none
CC(C)NC(=S)NC(=O)/C=C/c1cccc2ccccc12	CHOP inh 86
Cc1ccc(CN=c2c([N+](=O)[O-])nn(-c3cccc(Cl)c3)n2O)cc1	CHOP inh 83.5
O=[N+]([O-])c1ccc(Nc2c3ccccc3nc3ccccc23)cc1	none (no result: VLA-4 inh)
Cc1cc(C)c(S(=O)(=O)c2cccc(C(F)(F)F)c2)c(=O)[nH]1	none (no result: CHOP inh)
CSc1ccccc1NC(=O)Nc1cccc(Cl)c1Cl	CHOP inh 88
COc1ccc(Oc2nc(-c3ccccc3)ncc2S(=O)(=O)c2ccccc2)cc1	CHOP inh 73.3
COc1ccc(N=C/C=C2/C=C(c3ccccc3)OC(C)(C)O2)cc1	CHOP inh 94
CN(c1ccccc1)S(=O)(=O)c1ccc(NC(=O)CC(=O)c2ccccc2)cc1	none (no result: CHOP inh, XBP1 UPR activ, VLA-4 inh, CHOP UPR activ)
Cc1ccc(S(=O)(=O)NCc2ccccc2)cc1C(=O)NC(C)c1ccc(S(N)(=O)=O)cc1 (stereo unspecified)	none (no result: CHOP inh, VLA-4 inh)
CC(=O)c1c(C)[nH]c(C(=O)OCC(=O)Nc2ccc(C)cc2[N+](=O)[O-])c1C	CHOP inh 89.4
c1cnc2c(c1)ccc1cccnc12	CHOP inh 74!
O=C(NC1CCS(=O)(=O)C1)c1ccc2c(c1)OCO2 (stereo unspecified)	none (no result: CHOP inh)
O=C1c2ccccc2C(=O)N1OS(=O)(=O)c1ccc(F)cc1	none (no result: CHOP inh, XBP1 UPR activ, CHOP UPR activ)
c1cnc(N2CCN(c3nc4ccccc4n4cnnc34)CC2)nc1	none
CS(=O)(=O)N(CC(=O)N1CCN(c2ccccc2)CC1)c1ccc(Cl)c(C(F)(F)F)c1	CHOP inh 76.4
